Source: ChEMBL document CHEMBL4339207, “Kinase inhibitions in pyrido[4,3-h] and [3,4-g]quinazolines: Synthesis, SAR and molecular modeling studies” (Bioorg Med Chem, 2019)

Assays:
[1] = molecular target: T1, Dual specificity protein kinase CLK1 (Homo sapiens, UniProt P49759); assay: Inhibition of recombinant human N-terminal GST-tagged CLK1 (129 to end residues) expressed in baculovirus infected Sf9 insect cells assessed as residual activity at 1 uM using MBP as substrate measured after 60 mins by ADP-Glo luminescence assay relative to control
Target sequence in this assay (P49759 whole entry, looked up): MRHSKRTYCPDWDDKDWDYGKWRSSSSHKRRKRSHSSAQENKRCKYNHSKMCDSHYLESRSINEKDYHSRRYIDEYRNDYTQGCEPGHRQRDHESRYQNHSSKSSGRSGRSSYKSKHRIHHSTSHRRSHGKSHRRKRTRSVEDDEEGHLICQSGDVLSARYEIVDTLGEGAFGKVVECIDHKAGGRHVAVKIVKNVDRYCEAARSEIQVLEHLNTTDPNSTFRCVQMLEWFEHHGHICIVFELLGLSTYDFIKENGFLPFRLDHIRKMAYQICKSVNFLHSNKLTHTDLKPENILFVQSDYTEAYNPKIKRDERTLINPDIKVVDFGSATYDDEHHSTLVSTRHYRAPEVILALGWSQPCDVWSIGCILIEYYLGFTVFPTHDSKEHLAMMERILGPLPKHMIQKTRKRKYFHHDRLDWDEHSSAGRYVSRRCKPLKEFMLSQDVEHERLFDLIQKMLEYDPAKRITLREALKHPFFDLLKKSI

[2] = molecular target: T2, Casein kinase I (Homo sapiens) (UniProt Q9HCP0+P78368+P48730+P49674+P48729); assay: Inhibition of CK1 (unknown origin) assessed as residual activity at 1 uM relative to control
[3] = molecular target: T1, Dual specificity protein kinase CLK1; assay: Inhibition of recombinant human N-terminal GST-tagged CLK1 (129 to end residues) expressed in baculovirus infected Sf9 insect cells sing MBP as substrate measured after 60 mins by ADP-Glo luminescence assay
Target sequence in this assay (P49759 whole entry): as the sequence (P49759 whole entry, looked up) above

[4] = molecular target: T3, Glycogen synthase kinase-3 (Homo sapiens) (UniProt P49840+P49841); assay: Inhibition of GSK3 (unknown origin) assessed as residual activity at 10 uM relative to control
T3 sequence (P49840 whole entry, looked up): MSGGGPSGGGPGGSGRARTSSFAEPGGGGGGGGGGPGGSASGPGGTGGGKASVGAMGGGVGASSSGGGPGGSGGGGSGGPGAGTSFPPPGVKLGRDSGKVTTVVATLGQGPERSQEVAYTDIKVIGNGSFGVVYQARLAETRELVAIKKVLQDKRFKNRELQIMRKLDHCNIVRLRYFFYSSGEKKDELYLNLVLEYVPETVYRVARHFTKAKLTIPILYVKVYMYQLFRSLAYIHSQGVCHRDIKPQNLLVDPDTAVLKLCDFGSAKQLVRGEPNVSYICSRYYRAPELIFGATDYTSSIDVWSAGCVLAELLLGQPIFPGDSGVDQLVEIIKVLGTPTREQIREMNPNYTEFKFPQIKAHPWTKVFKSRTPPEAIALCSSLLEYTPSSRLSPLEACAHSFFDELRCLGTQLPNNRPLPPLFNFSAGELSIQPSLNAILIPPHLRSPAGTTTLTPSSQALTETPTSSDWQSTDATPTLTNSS
T3 sequence (P49841 whole entry, looked up): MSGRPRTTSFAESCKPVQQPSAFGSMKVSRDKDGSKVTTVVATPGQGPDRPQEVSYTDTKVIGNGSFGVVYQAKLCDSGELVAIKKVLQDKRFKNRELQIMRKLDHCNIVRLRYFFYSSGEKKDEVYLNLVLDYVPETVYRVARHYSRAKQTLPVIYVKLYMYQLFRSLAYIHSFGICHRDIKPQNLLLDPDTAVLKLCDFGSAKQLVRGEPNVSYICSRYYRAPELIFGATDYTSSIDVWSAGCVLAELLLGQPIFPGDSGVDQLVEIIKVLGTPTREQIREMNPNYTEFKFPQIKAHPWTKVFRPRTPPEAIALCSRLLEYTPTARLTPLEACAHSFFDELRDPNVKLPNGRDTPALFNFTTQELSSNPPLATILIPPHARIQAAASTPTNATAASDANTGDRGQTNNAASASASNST

[5] = molecular target: T3, Glycogen synthase kinase-3 (Homo sapiens); assay: Inhibition of GSK3 (unknown origin) assessed as residual activity at 1 uM relative to control
[6] = molecular target: T1, Dual specificity protein kinase CLK1; assay: Inhibition of recombinant human N-terminal GST-tagged CLK1 (129 to end residues) expressed in baculovirus infected Sf9 insect cells assessed as residual activity at 10 uM using MBP as substrate measured after 60 mins by ADP-Glo luminescence assay relative to control
Target sequence in this assay (P49759 whole entry, looked up): as the sequence (P49759 whole entry, looked up) above

[7] = molecular target: Dual specificity tyrosine-phosphorylation-regulated kinase 1A (Rattus norvegicus, UniProt Q63470); assay: Inhibition of recombinant full-length rat N-terminal GST-tagged DYRK1A was expressed in Escherichia coli using DYRKtide as substrate measured after 60 mins by ADP-Glo luminescence assay
[8] = molecular target: T2, Casein kinase I (Homo sapiens); assay: Inhibition of CK1 (unknown origin) assessed as residual activity at 10 uM relative to control
[9] = molecular target: Dual specificity tyrosine-phosphorylation-regulated kinase 1A (Rattus norvegicus) (UniProt Q63470); assay: Inhibition of recombinant full-length rat N-terminal GST-tagged DYRK1A was expressed in Escherichia coli assessed as residual activity at 1 uM using DYRKtide as substrate measured after 60 mins by ADP-Glo luminescence assay relative to control
[10] = molecular target: Dual specificity tyrosine-phosphorylation-regulated kinase 1A (Rattus norvegicus) (UniProt Q63470); assay: Inhibition of recombinant full-length rat N-terminal GST-tagged DYRK1A was expressed in Escherichia coli assessed as residual activity at 10 uM using DYRKtide as substrate measured after 60 mins by ADP-Glo luminescence assay relative to control
[11] = molecular target: T4, Cyclin-dependent kinase 5/CDK5 activator 1 (Homo sapiens) (UniProt Q00535+Q15078); assay: Inhibition of recombinant human full-length N-terminal GST-tagged CDK5/p25 expressed in baculovirus infected Sf9 insect cells assessed as residual activity at 1 uM using histone H1 as substrate measured after 10 mins relative to control
T4 sequence (Q00535 whole entry): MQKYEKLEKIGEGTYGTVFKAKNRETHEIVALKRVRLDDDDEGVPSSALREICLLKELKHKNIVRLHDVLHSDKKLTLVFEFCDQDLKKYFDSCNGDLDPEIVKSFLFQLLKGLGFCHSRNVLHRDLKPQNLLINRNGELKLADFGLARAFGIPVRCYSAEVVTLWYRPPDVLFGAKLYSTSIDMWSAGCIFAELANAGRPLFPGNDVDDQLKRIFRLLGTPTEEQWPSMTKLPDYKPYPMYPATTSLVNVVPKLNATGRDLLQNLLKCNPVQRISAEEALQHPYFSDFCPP
T4 sequence (Q15078 99-307 partner limits assumed): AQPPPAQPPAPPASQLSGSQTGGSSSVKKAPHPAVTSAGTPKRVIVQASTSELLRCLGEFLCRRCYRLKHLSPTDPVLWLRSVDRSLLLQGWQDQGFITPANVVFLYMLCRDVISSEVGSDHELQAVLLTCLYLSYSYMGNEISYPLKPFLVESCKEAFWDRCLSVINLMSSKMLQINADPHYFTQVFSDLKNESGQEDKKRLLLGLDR

[12] = molecular target: T4, Cyclin-dependent kinase 5/CDK5 activator 1 (Homo sapiens); assay: Inhibition of recombinant human full-length N-terminal GST-tagged CDK5/p25 expressed in baculovirus infected Sf9 insect cells assessed as residual activity at 10 uM using histone H1 as substrate measured after 10 mins relative to control
[13] = molecular target: Dual specificity tyrosine-phosphorylation-regulated kinase 1A (Rattus norvegicus) (UniProt Q63470); assay: Inhibition of rat DYRK1A kinase domain (1 to 499 residues) expressed in bacteria assessed as residual activity at 10 uM using KKISGRLSPIMTEQ as substrate in presence of [gamma33P]ATP relative to control
[14] = molecular target: T5, Glycogen synthase kinase-3 (Sus scrofa) (UniProt B2LUN4+I6LNT8); assay: Inhibition of porcine brain GSK3alpha/beta assessed as residual activity at 10 uM using YRRAAVPPSPSLSRHSSPHQSpEDEEE as substrate in presence of [gamma33P]ATP relative to control
In short: (§1)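 Radiometric kinase assay (method A, ³³P). GSK-3α/β affinity-purified from porcine brain (Sus scrofa domesticus). Inhibitors tested at 10 µM and 1 µM. Result reported as % residual kinase activity. Assays run in triplicate.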

[15] = molecular target: T5, Glycogen synthase kinase-3 (Sus scrofa); assay: Inhibition of porcine brain GSK3alpha/beta assessed as residual activity at 1 uM using YRRAAVPPSPSLSRHSSPHQSpEDEEE as substrate in presence of [gamma33P]ATP relative to control; in short: as §1
[16] = molecular target: Dual specificity tyrosine-phosphorylation-regulated kinase 1A (Rattus norvegicus) (UniProt Q63470); assay: Inhibition of rat DYRK1A kinase domain (1 to 499 residues) expressed in bacteria assessed as residual activity at 1 uM using KKISGRLSPIMTEQ as substrate in presence of [gamma33P]ATP relative to control
Sus scrofa [17] = species: Sus scrofa; assay: Inhibition of porcine brain CK1delta/epsilon assessed as residual activity at 10 uM using RRKHAAIGSpAYSITA as substrate in presence of [gamma33P]ATP relative to control
[18] = molecular target: T4, Cyclin-dependent kinase 5/CDK5 activator 1 (Homo sapiens); assay: Inhibition of recombinant human CDK5/p25 expressed in bacteria assessed as residual activity at 1 uM using histone H1 as substrate in presence of [gamma33P]ATP relative to control
In short: (§2)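 Recombinant human CDK5/p25 expressed in bacteria was used with histone H1 as substrate in a ³³P radioassay. Residual activity (%) was measured at 10 µM and 1 µM compound, in triplicate.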

Sus scrofa [19] = species: Sus scrofa; assay: Inhibition of porcine brain CK1delta/epsilon assessed as residual activity at 1 uM using RRKHAAIGSpAYSITA as substrate in presence of [gamma33P]ATP relative to control
[20] = molecular target: Dual specificity protein kinase CLK1 (Mus musculus) (UniProt P22518); assay: Inhibition of recombinant mouse CLK1 expressed in bacteria assessed as residual activity at 1 uM using GRSRSRSRSRSR as substrate in presence of [gamma33P]ATP relative to control
Chain of Dual specificity protein kinase CLK1 (Mus musculus) (P22518 whole entry, looked up): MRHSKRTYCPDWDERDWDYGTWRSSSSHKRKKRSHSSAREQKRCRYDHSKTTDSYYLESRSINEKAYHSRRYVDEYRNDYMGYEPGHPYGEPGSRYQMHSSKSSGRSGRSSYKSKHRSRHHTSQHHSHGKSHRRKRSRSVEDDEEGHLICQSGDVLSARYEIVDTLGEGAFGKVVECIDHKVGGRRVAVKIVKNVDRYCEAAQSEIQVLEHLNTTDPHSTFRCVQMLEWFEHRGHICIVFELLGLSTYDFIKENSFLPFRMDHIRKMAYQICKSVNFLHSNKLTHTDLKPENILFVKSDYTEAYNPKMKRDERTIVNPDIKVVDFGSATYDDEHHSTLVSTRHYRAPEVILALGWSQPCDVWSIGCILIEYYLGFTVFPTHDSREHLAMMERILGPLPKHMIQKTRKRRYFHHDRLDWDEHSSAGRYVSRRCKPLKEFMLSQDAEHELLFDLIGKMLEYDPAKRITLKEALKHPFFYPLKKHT

[21] = molecular target: T4, Cyclin-dependent kinase 5/CDK5 activator 1 (Homo sapiens); assay: Inhibition of recombinant human CDK5/p25 expressed in bacteria assessed as residual activity at 10 uM using histone H1 as substrate in presence of [gamma33P]ATP relative to control; in short: as §2
[22] = molecular target: Dual specificity protein kinase CLK1 (Mus musculus) (UniProt P22518); assay: Inhibition of recombinant mouse CLK1 expressed in bacteria assessed as residual activity at 10 uM using GRSRSRSRSRSR as substrate in presence of [gamma33P]ATP relative to control
[23] = molecular target: Dual specificity protein kinase CLK1 (Mus musculus, UniProt P22518); assay: Inhibition of recombinant mouse CLK1 expressed in bacteria using GRSRSRSRSRSR as substrate in presence of [gamma33P]ATP
Chain of Dual specificity protein kinase CLK1 (Mus musculus, UniProt P22518) (P22518 whole entry): as the sequence (P22518 whole entry, looked up) above

SMILES	Activity [13] [%]	Activity [14] [%]	Activity [15] [%]	Activity [16] [%]	Activity (Sus scrofa [17]) [%]	Activity [18] [%]	Activity (Sus scrofa [19]) [%]	Activity [20] [%]	Activity [21] [%]	Activity [22] [%]	other results
Nc1ncc2ccc3ccncc3c2n1											Activity [1]: 48%; Activity [2]: 64%; IC50 [3]: 1480 nM; Activity [4]: 75%; Activity [5]: 98%; Activity [6]: 9%; IC50 [7]: 2180 nM; Activity [8]: 22%; Activity [9]: 71%; Activity [10]: 25%; Activity [11]: 100%; Activity [12]: 63%
CC(C)N(/C=N/c1ncc2cc3cnccc3c([N+](=O)[O-])c2n1)C(C)C	46	15	73	95	60	100	96	53	45	1	
CC(C)N(CNc1ncc2cc3cnccc3c([N+](=O)[O-])c2n1)C(C)C	46	1	53	69	38	99	74	44	61	5	
CN(C)CNc1ncc2cc3cnccc3c([N+](=O)[O-])c2n1	4	15	73	39	38	99	100	13	41	6	IC50 [23]: 87 nM
CN(C)/C=N/c1ncc2cc3cnccc3c([N+](=O)[O-])c2n1	31	30	86	100	53	94	100	33	59	3	
Nc1ncc2cc3cnccc3c([N+](=O)[O-])c2n1	5	25	74	36	9	88	41	6	56	2	
